High-throughput results (PubChem)
CHO-K1 Ca PAM = M1 PAM counterscreen hit in parental CHO-K1 cells | ATP EC20, Fluo-8 calcium fluorescence; 0% at ATP EC20, 100% at ATP max | activation, % at 3 µM | hit rate 0.02% among 360,000 | AID 602247;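 active means activation above the run cutoff, the mean activation of all test compounds plus 3 SD, cut at about 40% in these data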;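 further: peak over basal fluorescence ratio in a 140 s read after ATP addition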
CHO parental Ca = counter-screen for OX1R antagonists: effect in parental CHO cells; hit rate 0.63% among 330,000; parental CHO-K1, ATP-induced calcium, Fluo-8 fluorescence; inhibition, % at 5.6 µM;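 active means inhibition above that plate's mean sample inhibition plus 3 SD, cut at about 26% in these data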
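Test system: parental CHO cells; detection: calcium-sensitive Fluo-8 fluorescence; evaluation: percent inhibition of calcium signal; also added: ATP as calcium-mobilizing challenge; repeats: one well per compound; control set: ATP-challenged DMSO wells low, unchallenged DMSO wells high; compound: single nominal dose of 5.6 µM per compound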
M1 ag parental = counter-screen for M1 agonists: effect in parental CHO-K1 cells; Fluo-8 calcium fluorescence; scaled to maximal ATP response, vehicle zero; activation, % at 3 µM; hit rate 0.48% among 360,000; in the data active means activation above about 15%;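 further: untransfected CHO-K1 host cells lacking M1 receptor as counterscreen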
OX1R antag-1 = OX1R (human) antagonism; O43613; OX1R-expressing cells, FRET antagonist read-out; inhibition, % at 6.6 µM; hit rate 1.8% among 330,000; AID 485270; in the data active means inhibition mostly above about 38%, no sharp cut-off; inactive means mostly below about 40%
Target sequence (O43613 whole entry, looked up): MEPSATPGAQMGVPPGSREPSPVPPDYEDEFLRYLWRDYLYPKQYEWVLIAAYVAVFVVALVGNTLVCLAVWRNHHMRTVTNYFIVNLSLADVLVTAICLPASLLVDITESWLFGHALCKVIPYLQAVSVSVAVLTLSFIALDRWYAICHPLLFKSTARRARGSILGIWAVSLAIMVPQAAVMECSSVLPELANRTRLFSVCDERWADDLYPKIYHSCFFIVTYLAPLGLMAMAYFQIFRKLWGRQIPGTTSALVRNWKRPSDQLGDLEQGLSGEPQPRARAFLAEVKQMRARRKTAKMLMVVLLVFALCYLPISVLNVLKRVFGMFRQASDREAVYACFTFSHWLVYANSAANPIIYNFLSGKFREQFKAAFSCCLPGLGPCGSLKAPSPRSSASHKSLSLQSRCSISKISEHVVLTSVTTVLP
CHO-K1 Ca antag = nonselective inhibitor or artifact in parental CHO-K1 cells | hit rate 0.6% among 360,000 | ATP-induced calcium, Fluo-8 fluorescence | AID 602250 | inhibition, % at 3 µM;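 active means inhibition above a per-plate cutoff, the plate's mean sample inhibition plus 3 SD, cut at about 24% in these data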
OX1R antag-2 = human HCRTR1 antagonism; CHO/OX1R cells, Fluo-8 calcium fluorescence, orexin A; inhibition, % at 5 µM; hit rate 0.43% among 330,000;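 active means inhibition above its plate's threshold, mean inhibition of all tested compounds on the plate plus 3 SD, cut at about 37% in these data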
Hits are given with their value; - = inactive; . = no result given. This is a sample that favours compounds with a hit; in the whole collection about 2.9% have one here.

SMILES	CHO-K1 Ca PAM	CHO parental Ca	M1 ag parental	OX1R antag-1	CHO-K1 Ca antag	OX1R antag-2
Cc1ccnc(N2C(=O)c3ccccc3C2=O)c1	-	-	-	-	-	-
O=C1NC(Cc2ccc(O)cc2)c2nc3cc(F)c(F)cc3c(=O)n2-c2cc3ccccc3cc21 (stereo not drawn)	-	.	-	.	35.5	.
Cc1cc(C)c(C)c(S(=O)(=O)N[C@@H](C)C(=O)OCC(=O)NC2CCCC(C)C2C)c1C (stereo partly drawn)	-	-	-	-	-	-
O=C(c1ccc(-c2nnc(Nc3ccccc3)c3ccccc23)cc1)N1C[C@H]2C[C@H](C1)c1cccc(=O)n1C2	-	-	-	-	-	-
O=C1OC(CN(Cc2ccccc2)Cc2ccccc2)CN1N=Cc1ccc([N+](=O)[O-])o1 (stereo not drawn)	-	.	-	.	-	.
O=[N+]([O-])c1ccc(Sc2ccccc2)nc1	-	-	-	-	-	-
Cc1cccc(-n2nnnc2SCn2nnc3ccccc3c2=O)c1	-	-	-	-	27	-
Cc1ccc(-c2csc(NC(=O)c3c(C)noc3C)n2)cc1C	-	-	-	32	-	-
Cc1ccc2c(Cl)c(C(=O)NC3CC3)sc2c1	-	.	-	.	-	.
N#CC1=C(N)NC(SCC(=O)c2ccc(Cl)cc2)=C(C#N)C12CCCC2	-	-	-	-	-	53.1
CSc1ccccc1OCc1cc(C(=O)N(C)Cc2cnccn2)no1	-	-	-	-	-	-
Cc1ccc(NC(=O)/C(Cl)=C\c2ccccc2)cc1	-	-	-	-	-	-
Cc1c(C)c(C)c(C(=O)CCc2cccc(NC(=O)CCC(=O)O)c2)c(C)c1C	-	-	-	-	-	-
Clc1nc(Nc2ccc(N3CCOCC3)cc2)c2ccccc2n1	-	-	-	70	-	-
Oc1ccc(CCNc2ncnc3ccc(Cl)cc23)cc1	-	72	16	86	-	43
COc1cc2c(cc1OC)CN(c1ccc(C(N)=O)cc1[N+](=O)[O-])CC2	-	-	-	-	-	-
CCc1ccc(NC(=O)Cn2nc(C(F)(F)F)c3c2CCC3)cc1	-	39.9	-	-	-	-
COc1ccc(Nc2nc(N)nc(CSC(=S)N3CCCCC3)n2)cc1	-	-	-	-	-	-
O=S(=O)(c1ccc(OCC(O)CNC23CC4CC(CC(C4)C2)C3)c(Cl)c1)N1CCOCC1 (stereo not drawn)	-	-	-	-	-	-
C[C@H](CO)N1C[C@H](C)[C@@H](CN(C)C(=O)Nc2ccc3c(c2)OCO3)Oc2ccc(NC(=O)CCN3CCOCC3)cc2C1=O	-	-	-	-	-	-
COc1ccccc1NC(=O)CSc1nnc(C2CCCCC2)o1	-	-	-	-	23.7	-
CCC(=O)N(C1=C(NC(C)C)C(=O)c2ccccc2C1=O)C(C)C	-	-	-	-	-	-
Cc1onc(-c2c(F)cccc2Cl)c1C(=O)Nc1cc(S(=O)(=O)N2CCCCC2)ccc1O	-	.	-	.	26	.
COc1ccc(CCNCc2csc3nc4ccccc4n23)cc1OC	-	-	-	53	-	-
COc1ccc(/C=C2/SC(=O)N(CCNC(=O)C3CC(=O)N(Cc4ccccc4)C3)C2=O)cc1 (stereo not drawn)	-	.	-	.	-	.
SMILES	CHO-K1 Ca PAM	CHO parental Ca	M1 ag parental	OX1R antag-1	CHO-K1 Ca antag	OX1R antag-2
Cc1csc(NC(=O)c2cc3c(s2)-c2ccccc2OC3)n1	-	-	-	69.0	-	-
Cc1ccc(SCC(=O)Nc2ccc(N3CCN(C)CC3)c(F)c2)c(C)c1	-	-	-	-	-	-
O=C(NCC1(O)CCCCC1)C1CCC(=O)N(CCc2ccccc2)C1 (stereo not drawn)	-	-	-	-	-	-
C[C@H](CO)N1C[C@H](C)[C@@H](CN(C)CC2CC2)Oc2c(NC(=O)C3CC3)cccc2C1=O	-	.	-	.	-	.
CC12CCC(/C(=C/NNc3ccc([N+](=O)[O-])cc3[N+](=O)[O-])C1=O)C2(C)C (stereo not drawn)	-	.	-	.	-	.
CCCCOC(=O)c1[nH]c2c(c1C)C(=O)CC(c1cc(OC)c(OC)c(OC)c1)C2 (stereo not drawn)	-	62	-	-	-	-
CCCCN1/C(=C/c2cccc[n+]2C)Sc2cc(NC(C)=O)ccc21	-	-	-	-	-	-
Cc1ccc(C(C(=O)NCc2ccc(F)cc2)N(CCCO)C(=O)C2COc3ccccc3O2)o1 (stereo not drawn)	-	-	19	-	-	-
CCC1=Nc2cc(C(=O)NCc3cccnc3)ccc2Sc2ccc(C)cc21	-	-	-	-	-	-
CN=c1c([N+](=O)[O-])nn(-c2ccc3c(c2)OCCO3)n1O	-	-	-	61.5	-	-
N#Cc1cccc2cccc(S(=O)(=O)N3CCOCC3)c12	-	-	-	-	26	-
Cc1csc(NC(=O)COCC(=O)O)c1-c1nc2ccccc2s1	-	-	-	53	-	-
CN1CCC(N2CCN(C3CN(Cc4cn(Cc5cccc(C(F)(F)F)c5)nn4)S(=O)(=O)C3)CC2)CC1 (stereo not drawn)	-	.	-	.	-	.
CC(C)c1ccccc1-n1c(SCC(=O)N2CCc3ccccc3C2)nc2ccccc2c1=O	-	-	-	73.3	-	-
CCOC(=O)CN(Cc1sccc1C)C(=O)Nc1ccc(OC)cc1OC	-	-	-	-	25	-
COc1ccc(C2(C)NC(=O)N(CC(=O)Nc3ccc(-c4nc5ccc(C)cc5s4)cc3)C2=O)cc1 (stereo not drawn)	-	29	-	-	-	-
CCCCNc1cccc2c1S(=O)(=O)N(CCCC)CC(COCc1ccccc1)O2 (stereo not drawn)	-	.	-	.	-	.
O=c1[nH]c(=O)c2nnc(N/N=C/c3ccccc3F)nc2[nH]1	-	-	-	-	-	-
S=C1NC2=C(CCCC2=C2SCCS2)C(c2ccccc2)N1 (stereo not drawn)	-	-	-	-	25	-
Cc1nc(NC(=O)CSc2nc3cccnc3n2Cc2ccccc2)sc1C	-	-	-	-	-	-
O=C1C(=O)c2c(C(=O)c3ccccc3)coc2-c2ccccc21	-	-	-	53.4	-	-
Cc1ccc2sc(NC(=O)CN3C(=O)CCC3=O)nc2c1C	-	-	-	-	29	-
Cc1csc(N/N=C\c2cccnc2)n1	-	-	17	-	-	-
CCC(C)Sc1ccc([C@@H]2[C@H]3C(=O)N(C)C(=O)[C@H]3[C@]3(C(=O)OC)CCCN23)cc1 (stereo partly drawn)	-	-	-	-	-	-
Cc1nc2cc(-c3sccc3-n3cccc3)nn2c(C)c1C	-	-	-	52.1	-	-
O=c1oc2ccccc2c(Nc2cccc3ccccc23)c1[N+](=O)[O-]	-	-	-	-	26	-
COc1cc(OC)cc(C(=O)NC(=S)Nc2nnn(C)n2)c1	-	-	-	-	-	-
Cc1cc(C)c2c(n1)sc1c(=O)n(Cc3ccccc3Cl)nnc12	-	.	-	.	-	.
